Compound activity (PubChem)
Compounds with a hit are over-represented: about 7.1% of the library has one in this group of screens.
PTEN del growth: suppresses growth of cells with PTEN deletion. HCT116 PTEN-null viability, CellTiter-Glo, 60 h; hits give low values. viability, % at 10 µM. hit rate 1.2% among 140,000. AID 827;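 active means viability at or below a set limit, 4 SD under the median of all tested compounds, cut at about 3.7% in these data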;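 further: PTEN knockout HCT116 line with beta catenin targeted HCT116 as companion control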
HUVEC prolif 384: human endothelial cell proliferation inhibition. HUVEC proliferation, CellTiter-Glo luminescence, 72 h; hits give low values. viability, % at 10 µM (by protocol). hit rate 1.1% among 86,000. AID 648;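 active means viability at or below 30%; inactive means viability above 30%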;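 further: 100% = median luminescence of DMSO-only cell control wells on each plate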
Cav32 inh: human Cav3.2 channel inhibition, primary screen | O95180 | Cav3.2-expressing cells, Fluo-4 calcium fluorescence FDSS; hits give low values | B-score at 10 µM | hit rate 4% among 100,000;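 active means single-dose well whose peak fluorescence ratio is a statistical outlier from its plate by either plate-standardised score or position-corrected B-score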
Target sequence (O95180 whole entry, looked up): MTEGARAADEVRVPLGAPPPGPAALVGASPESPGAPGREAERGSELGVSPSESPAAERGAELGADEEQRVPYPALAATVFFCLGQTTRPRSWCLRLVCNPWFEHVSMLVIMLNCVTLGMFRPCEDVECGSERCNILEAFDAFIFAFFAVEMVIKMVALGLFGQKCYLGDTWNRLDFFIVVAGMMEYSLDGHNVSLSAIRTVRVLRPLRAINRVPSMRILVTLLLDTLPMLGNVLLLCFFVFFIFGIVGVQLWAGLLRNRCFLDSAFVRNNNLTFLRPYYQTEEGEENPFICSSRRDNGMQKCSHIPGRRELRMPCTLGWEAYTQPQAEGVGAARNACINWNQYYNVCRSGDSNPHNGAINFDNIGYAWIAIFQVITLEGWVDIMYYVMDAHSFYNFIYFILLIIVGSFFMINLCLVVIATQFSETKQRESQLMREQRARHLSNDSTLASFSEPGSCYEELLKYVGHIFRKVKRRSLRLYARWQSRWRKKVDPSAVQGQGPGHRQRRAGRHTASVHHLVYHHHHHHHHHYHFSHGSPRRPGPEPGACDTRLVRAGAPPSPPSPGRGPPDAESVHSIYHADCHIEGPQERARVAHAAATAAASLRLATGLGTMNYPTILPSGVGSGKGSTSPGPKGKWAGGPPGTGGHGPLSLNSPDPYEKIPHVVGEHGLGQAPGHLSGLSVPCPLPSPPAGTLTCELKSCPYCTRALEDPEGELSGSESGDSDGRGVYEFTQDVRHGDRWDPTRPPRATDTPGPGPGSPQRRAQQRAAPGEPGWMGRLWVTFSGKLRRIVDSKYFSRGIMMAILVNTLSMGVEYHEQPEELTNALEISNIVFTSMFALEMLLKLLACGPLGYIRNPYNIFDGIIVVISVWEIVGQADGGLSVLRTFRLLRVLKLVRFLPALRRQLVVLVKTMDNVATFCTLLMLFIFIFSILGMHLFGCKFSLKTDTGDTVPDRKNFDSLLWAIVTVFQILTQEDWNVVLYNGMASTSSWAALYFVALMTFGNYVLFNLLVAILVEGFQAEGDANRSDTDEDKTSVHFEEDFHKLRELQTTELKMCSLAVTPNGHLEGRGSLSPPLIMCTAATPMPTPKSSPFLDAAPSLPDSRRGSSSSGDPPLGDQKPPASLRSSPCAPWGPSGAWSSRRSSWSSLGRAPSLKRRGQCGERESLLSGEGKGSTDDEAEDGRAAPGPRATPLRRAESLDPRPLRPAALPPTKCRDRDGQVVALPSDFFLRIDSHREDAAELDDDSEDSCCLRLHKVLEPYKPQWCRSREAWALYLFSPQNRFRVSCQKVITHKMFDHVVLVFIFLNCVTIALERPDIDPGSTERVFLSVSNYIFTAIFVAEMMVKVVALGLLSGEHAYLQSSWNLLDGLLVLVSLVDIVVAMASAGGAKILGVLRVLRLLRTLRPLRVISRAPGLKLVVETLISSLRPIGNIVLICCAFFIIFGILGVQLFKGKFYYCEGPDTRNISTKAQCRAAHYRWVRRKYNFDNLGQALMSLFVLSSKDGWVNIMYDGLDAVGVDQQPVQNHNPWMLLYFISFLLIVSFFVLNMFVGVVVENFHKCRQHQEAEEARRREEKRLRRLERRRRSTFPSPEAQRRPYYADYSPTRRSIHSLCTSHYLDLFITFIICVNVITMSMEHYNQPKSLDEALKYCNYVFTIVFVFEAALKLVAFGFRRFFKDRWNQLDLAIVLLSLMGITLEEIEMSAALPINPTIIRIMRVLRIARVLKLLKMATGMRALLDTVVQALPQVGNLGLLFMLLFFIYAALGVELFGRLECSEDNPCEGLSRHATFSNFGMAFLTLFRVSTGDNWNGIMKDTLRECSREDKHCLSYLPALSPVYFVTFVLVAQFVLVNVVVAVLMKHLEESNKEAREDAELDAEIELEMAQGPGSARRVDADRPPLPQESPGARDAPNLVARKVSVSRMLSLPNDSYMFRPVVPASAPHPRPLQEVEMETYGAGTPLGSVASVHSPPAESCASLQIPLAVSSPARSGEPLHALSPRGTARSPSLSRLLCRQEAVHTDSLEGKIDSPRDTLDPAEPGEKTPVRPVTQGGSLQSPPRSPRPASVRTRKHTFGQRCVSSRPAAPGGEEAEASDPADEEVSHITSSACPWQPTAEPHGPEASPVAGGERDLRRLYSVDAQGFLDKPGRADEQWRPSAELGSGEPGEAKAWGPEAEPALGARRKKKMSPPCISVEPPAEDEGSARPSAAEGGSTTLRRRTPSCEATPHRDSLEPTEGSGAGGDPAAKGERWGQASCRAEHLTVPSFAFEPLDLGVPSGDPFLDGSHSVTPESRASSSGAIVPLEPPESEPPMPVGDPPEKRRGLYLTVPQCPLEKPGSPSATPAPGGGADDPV
Lung fibro prol: blocks proliferation of human lung fibroblasts. LL 47 human lung fibroblast viability, ATP luminescence; hits give low values. viability, % at 10 µM. hit rate 1.1% among 85,000;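 active means viability at or below 50% in the single dose screen; inactive means viability above 50%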;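 further: compound exposure lasted 72 h before the ATP readout; 100% = median luminescence of untreated cell-only wells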
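test system = LL 47 human lung fibroblasts | amount = 1,150 fibroblasts seeded per well | medium = 15% FBS in IMEM | times = overnight cell rest, 72 h compound treatment at 37 °C | measured by = CellTiter-Glo luminescence measuring cellular ATP | read-out = viability percentage against median untreated-cell control | benchmarks = cell-only wells, no compound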
H69AR growth 86K: growth inhibitors of human H69AR lung tumor cells; viability, % at 10 µM; hit rate 6% among 85,000; H69AR lung tumor viability, ATP luminescence, 72 h; hits give low values;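 active means viability at or below 40%; inactive means viability above 40%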;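 further: multidrug resistant small cell line overexpressing MRP-1 efflux transporter; 100% = mean luminescence of untreated control wells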
bCat KO growth: beta-catenin-lacking colon tumor cell growth suppression. HCT116 beta-catenin knockout viability, CellTiter-Glo, 60 h; hits give low values. viability, % at 10 µM. hit rate 1.5% among 140,000. AID 818;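 active means viability at or under a set limit, the compound median less 4 SD, cut at about 6% in these data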;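 further: 0% = Hyamine 1622 control at 20 µM and 100% = untreated cell control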
Numbers without * were called inactive; / = not tested or not shown.

SMILES	PTEN del growth	HUVEC prolif 384	Cav32 inh	Lung fibro prol	H69AR growth 86K	bCat KO growth
Cc1sc(N/N=C/c2cccs2)nc1-c1ccccc1	73.4	/	/	/	/	77.8
Cc1ccc2c(c1)c1c(n2CC(O)Cn2nc(C)c(Br)c2C)CCCC1 (centres undefined)	55.1	67.0	-1.23	97.7	54.6	74.3
CSc1nc2sc3c(c2c2nnnn12)CC(C)(C)OC3	/	93.6	/	94.5	98.3	/
Cc1cccc(C)c1OCC(O)CN1CCC(CN2C(=O)c3cccc4cccc(c34)C2=O)CC1 (centres undefined)	1.2*	/	-3.81	/	/	1.1*
O=C(Nc1ccc(Cl)c([N+](=O)[O-])c1)C(Sc1ccccc1)c1ccccc1 (centres undefined)	3.2*	/	/	/	/	3.6*
CCC1SC2=NC(C)=C(C(=O)OCCOC)C(/C=C/c3ccccc3OC)N2C1=O (centres undefined)	84.2	98.8	-5.77*	98.7	88.4	90.2
Cc1ccc2oc(=O)c3cc(C(=O)N4CCN(c5ncccn5)CC4)sc3c2c1	/	92.0	/	88.0	60.4	/
CC1CCc2nc(NC(=O)CSc3nc4ccccc4o3)sc2C1 (centres undefined)	84.2	62.9	-0.692	88.2	30.6*	86.1
Nc1nnc(SCc2ccc(Cl)cc2)s1	0.8*	97.6	-1.21	107.3	99.6	0.8*
O=C(Nc1ccccc1)c1ccc(Cn2cc(C(F)(F)F)ccc2=O)cc1	88.6	/	-0.0878	/	/	93.2
CN(C(=O)c1ccco1)c1nc2c(s1)CCCC2	67.6	84.6	0.51	98.7	82.9	67.7
O=C1/C(=C\c2cccnc2)CCc2ccccc21	11.5	/	/	/	/	21.4
Cc1oc(-c2cccc(Cl)c2)nc1CN1CCC(C(=O)N2CCN(c3ccccn3)CC2)CC1	/	35.0	/	74.4	33.3*	/
Cc1cc(Nc2cc(Cl)nc(Sc3ccc(NC(=O)C4CC4)cc3)n2)n[nH]1	/	/	0.328	/	/	/
CCc1cccc2c(C=C(C#N)C#N)cn(CC(=O)N3CCCCCC3)c12	83.8	/	0.00373	/	/	82.8
CCCSc1nnc(NC(=O)Nc2ccc(F)cc2)s1	41.5	46.8	-1.72	47.0*	10.8*	42.3
CCc1n[nH]c(=S)n1/N=C/c1cc(Br)c(OC)cc1OC	89.8	/	/	/	/	93.0
Cc1cc(NC(=O)CSc2nc3sc(C)c(C)c3c(=O)n2C2CCCC2)no1	84.8	44.6	-2.82	14.6*	15.2*	88.9
O=[N+]([O-])c1ccc(NCCCNS(=O)(=O)c2ccc(Cl)cc2)c(Cl)c1	48.3	/	/	/	/	61.8
Cc1cc(Cl)ccc1OCCCC(=O)NCCN1C(=O)S/C(=C\c2cccnc2)C1=O	66.6	/	/	/	/	72.7
Cc1cc(S(=O)(=O)NCC(C)C)ccc1OCC(=O)NCC1CCCO1 (centres undefined)	94.2	/	/	/	/	93.3
COCCn1c(-c2ccc(-c3ccccc3Cl)o2)nc2c1c(=O)[nH]c(=O)n2CC(C)C	61.3	37.4	-1.52	60.2	17.8*	62.1
CC(=O)Nc1nc2ccccc2n1CCOc1ccccc1	13.8	75.7	-0.798	71.6	70.8	31.4
Cc1c(/C=N/n2cnnc2)c2ccccc2n1CCOc1ccccc1	100.9	76.7	-0.672	/	32.3*	94.0
CCCc1nc2sc3c(SCC(=O)NCc4ccco4)ncnc3c2c2c1CCC2	27.3	57.8	0.509	94.9	8.6*	30.3
SMILES	PTEN del growth	HUVEC prolif 384	Cav32 inh	Lung fibro prol	H69AR growth 86K	bCat KO growth
O=C(CCC1COc2ccccc2O1)Nc1ccc(Cl)cn1 (centres undefined)	43.7	15.1*	-5.9*	87.5	92.2	49.3
CN1CCN(c2ccc([N+](=O)[O-])cc2NC(=O)c2ccccc2)CC1	74.8	/	0.153	/	/	75.1
Cc1ccccc1C(=O)Nc1ccc(Cl)cn1	83.0	85.1	0.0787	96.2	99.4	98.7
CCOC(=O)c1ccc(N=c2sc(C(=O)OC)cc(=O)n2-c2ccc(C(=O)OCC)cc2)cc1	3.9	/	-0.829	/	/	3.3*
CN(C)S(=O)(=O)N(CC(=O)Nc1ccc2ccccc2c1)c1ccccc1	49.0	92.8	-9.53*	95.0	95.6	51.7
COC(=O)COc1ccc(S(=O)(=O)NCc2ccncc2)cc1	84.1	93.3	/	90.2	91.3	1.1*
O=C(CSc1nnc(CNC(=O)C23CC4CC(CC(C4)C2)C3)n1-c1ccccc1)Nc1ccccc1	76.4	/	/	/	/	90.2
